Laboratory results reported in paper PMC6045484 (ACS Omega, 2018).
Converted amounts (≈) assume the structure as drawn.

What was measured:
[1] = system: P. falciparum (W2); assay: in vitro antimalarial activity, plasmodial LDH; type: cell-based, Plasmodium falciparum; conditions: Plasmodium falciparum, W2, 72 h, read-out: P. falciparum (W2) IC50, CQ-resistant W2 strain, 72 h
Procedure, shortened: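 P. falciparum-infected erythrocytes (2% parasitemia, 2% hematocrit) in RPMI 1640 with 10% human serum and 60 μg/mL amikacin. Exposed to test compound dilutions for 72 h at 37 °C under 90% N2/5% O2/5% CO2. LDH measured with Malstat reagent (30 min, room temperature), then NBT/PES for 1 h in the dark, stopped with 5% acetic acid, read at 650 nm. IC50 from dose-response curves.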

[2] = system: A. fumigatus ATCC 90906; assay: in vitro antifungal activity; type: cell-based, Aspergillus fumigatus; conditions: Aspergillus fumigatus; for IC50: ATCC90906, read-out: A. fumigatus IC50; for MFC: ATCC90906, read-out: A. fumigatus MFC; for MIC: ATCC90906, read-out: A. fumigatus MIC
Procedure, shortened: (§1)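 Modified NCCLS broth method in Sabouraud dextrose. Inoculum set by OD630 to 1.5 × 10^3 CFU/mL. Test compound serially diluted in 20% DMSO/saline, duplicate wells, up to 20 μg/mL. Incubated 70–74 h at 35 °C; 530 nm read before and after. IC50 is 50% growth inhibition; MIC is no detectable growth. MFC from clear wells subcultured on agar. Amphotericin B control.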

[3] = system: MRSA (ATCC33591); assay: in vitro antibacterial activity; type: cell-based, methicillin-resistant Staphylococcus aureus; conditions: Staphylococcus aureus, ATCC33591|MRSA, read-out: MIC, MRSA
Procedure, shortened: (§2)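 Test compound serially diluted in 20% DMSO/saline and plated in duplicate, up to 20 μg/mL. Inoculum in cation-adjusted Mueller–Hinton broth, pH 7.3, set by OD630 to 5 × 10^5 CFU/mL. Incubated 16–20 h at 35 °C; 530 nm read before and after. IC50 is 50% growth inhibition; MIC is no detectable growth. MBC from clear wells subcultured on agar. Ciprofloxacin control.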

[4] = system: L. donovani promastigotes; assay: in vitro antileishmanial activity, alamarBlue assay; type: cell-based, Leishmania donovani; conditions: Leishmania donovani, 48 h; for IC50: read-out: L. donovani IC50, promastigotes, 48 h; for IC90: read-out: L. donovani IC90, promastigotes, 48 h
[5] = system: M. intracellulare (ATCC23068); assay: in vitro antibacterial activity, modified alamarBlue procedure; type: cell-based, Mycobacterium intracellulare; conditions: Mycobacterium intracellulare; for IC50: ATCC23068, read-out: IC50 (concentration that affords 50% growth inhibition), M. intracellulare; for MBC: ATCC23068, read-out: MBC (minimum bactericidal concentration), M. intracellulare; for MIC: ATCC23068, read-out: MIC, M. intracellulare
Procedure, shortened: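 Modified alamarBlue microplate method. Test compound serially diluted in 20% DMSO/saline, duplicate wells, up to 20 μg/mL. Inoculum 2.0 × 10^6 CFU/mL in Middlebrook 7H9 with OADC, pH 7.3, containing 5% alamarBlue. Incubated 70–74 h at 37 °C, 10% CO2; fluorescence 544ex/590em read before and after. MIC: no blue-to-pink change. MBC by subculturing blue wells on agar. Ciprofloxacin control.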

[6] = system: SK-MEL, KB, BT-549, SK-OV-3, VERO and LLC-PK1 cells; assay: cytotoxicity, neutral red uptake assay; type: cell-based, mammalian; conditions: highest test concentration 4760 ng/mL
Procedure, shortened: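 Cells seeded at 25 000/well and allowed 24 h to reach confluence. Test compound was then added and incubated 48 h. Viable cells were counted by a modified neutral red uptake method. The panel was four human cancer lines and two noncancerous mammalian kidney lines. Doxorubicin served as positive control and DMSO as negative control.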

[7] = system: C. albicans ATCC90028; assay: in vitro antifungal activity; type: cell-based, Candida albicans; conditions: Candida albicans; for IC50: ATCC90028, read-out: C. albicans IC50; for MFC: ATCC90028, read-out: C. albicans MFC; for MIC: ATCC90028, read-out: C. albicans MIC
Procedure, shortened: as §1

[8] = system: P. falciparum (D6); assay: in vitro antimalarial activity, plasmodial LDH; type: cell-based, Plasmodium falciparum; conditions: Plasmodium falciparum, D6, 72 h, read-out: P. falciparum (D6) IC50
[9] = system: C. neoformans ATCC90113; assay: in vitro antifungal activity; type: cell-based, Cryptococcus neoformans; conditions: Cryptococcus neoformans; for IC50: ATCC90113, read-out: C. neoformans IC50; for MFC: ATCC90113, read-out: C. neoformans MFC; for MIC: ATCC90113, read-out: C. neoformans MIC
Procedure, shortened: as §1

[10] = system: SA (ATCC29213); assay: in vitro antibacterial activity; type: cell-based; conditions: Staphylococcus aureus; for IC50: ATCC29213, read-out: IC50 (concentration that affords 50% growth inhibition), SA; for MBC: ATCC29213, read-out: MBC (minimum bactericidal concentration), SA; for MIC: ATCC29213, read-out: MIC, SA
Procedure, shortened: as §2

| Compound | IC50 [1] [mg/L] | IC50 [2] [mg/L] | MFC [2] [mg/L] | MIC [2] [mg/L] | MIC [3] [mg/L] | IC50 [4] [mg/L] | IC90 [4] [mg/L] | IC50 [5] [mg/L] | MBC [5] [mg/L] | MIC [5] [mg/L] | cytotoxicity CTX [6] | IC50 [7] [mg/L] | MFC [7] [mg/L] | MIC [7] [mg/L] | IC50 [8] [mg/L] | IC50 [9] [mg/L] | MFC [9] [mg/L] | MIC [9] [mg/L] | IC50 [10] [mg/L] | MBC [10] [mg/L] | other results |
| --- | --- | --- | --- | --- | --- | --- | --- | --- | --- | --- | --- | --- | --- | --- | --- | --- | --- | --- | --- | --- | --- |
| CCCCCCCCOc1c(OC)cc(NC(C)CCCNC(=O)C(N)C(C)CC)c2nc(C(C)(C)C)ccc12 (stereo not drawn) [compound 119, 2-Amino-N-(4-(2-tert-butyl-6-methoxy-5-(octyloxy)quinolin-8-ylamino)pentyl)-3-methylpentanamide] | > 4.76 | > 20 | > 20 | > 20 | > 20 | 6.04 (≈ 10.8 µM) | 26.9 (≈ 48.4 µM) | > 20 | > 20 | > 20 | NC (NC, not cytotoxic up to 4760 ng/mL (4.76 μg/mL)) | > 20 | > 20 | > 20 | > 4.76 | 2.87 (≈ 5.15 µM) | 10 (≈ 18 µM) | 10 (≈ 18 µM) | 5.03 (≈ 9.03 µM) | > 20 | MIC [10]: > 20 mg/L |
| CCCCCCCCOc1c(OC)cc(NC(C)CCCNC(=O)C(N)CCSC)c2nc(C(C)(C)C)ccc12 (stereo not drawn) [compound 120, 2-Amino-N-(4-(2-tert-butyl-6-methoxy-5-(octyloxy)quinolin-8-ylamino)pentyl)-4-(methylthio)butanamide] | 0.15 (≈ 0.261 µM) | > 20 | > 20 | > 20 | 20 (≈ 34.8 µM) | 6.99 (≈ 12.2 µM) | 26.4 (≈ 46 µM) | 20 (≈ 34.8 µM) | > 20 | > 20 | NC (NC, not cytotoxic up to 4760 ng/mL (4.76 μg/mL)) | > 20 | > 20 | > 20 | 0.16 (≈ 0.278 µM) | 2.74 (≈ 4.77 µM) | 5 (≈ 8.7 µM) | 5 (≈ 8.7 µM) | 11.7 (≈ 20.3 µM) | > 20 | MIC [10]: 20 mg/L (≈ 34.8 µM) |
| CCCCCCCCOc1c(OC)cc(NC(C)CCCNC(=O)C(N)Cc2cc3ccccc3[nH]2)c2nc(C(C)(C)C)ccc12 (stereo not drawn) [compound 122, 2-Amino-N-(4-(2-tert-butyl-6-methoxy-5-(octyloxy)quinolin-8-ylamino)pentyl)-3-(1H-indol-2-yl)propanamide] | > 4.76 | > 20 | > 20 | > 20 | 20 (≈ 31.8 µM) | 9.32 (≈ 14.8 µM) | 25.7 (≈ 40.8 µM) | > 20 | > 20 | > 20 | NC (NC, not cytotoxic up to 4760 ng/mL (4.76 μg/mL)) | > 20 | > 20 | > 20 | > 4.76 | 6.8 (≈ 10.8 µM) | > 20 | 20 (≈ 31.8 µM) | 12 (≈ 19 µM) | > 20 | MIC [10]: 20 mg/L (≈ 31.8 µM) |
| CCCCCCCCOc1c(OC)cc(NC(C)CCCNC(=O)C2CCCN2)c2nc(C(C)(C)C)ccc12 (stereo not drawn) [compound 123, N-(4-(2-tert-Butyl-6-methoxy-5-(octyloxy)quinolin-8-ylamino)pentyl)pyrrolidine-2-carboxamide] | > 4.76 | > 20 | > 20 | > 20 | 10 (≈ 18.5 µM) | 12.4 (≈ 22.9 µM) | 38.4 (≈ 71 µM) | > 20 | > 20 | > 20 | NC (NC, not cytotoxic up to 4760 ng/mL (4.76 μg/mL)) | > 20 | > 20 | > 20 | > 4.76 | 2.89 (≈ 5.34 µM) | 5 (≈ 9.25 µM) | 5 (≈ 9.25 µM) | 10.4 (≈ 19.3 µM) | 20 (≈ 37 µM) | MIC [10]: 20 mg/L (≈ 37 µM) |
